Laboratory results taken from ChEMBL document CHEMBL3612055, “Design, synthesis and biological evaluation of 1,3-diphenyl-1H-pyrazole derivatives containing benzimidazole skeleton as potential anticancer and apoptosis inducing agents” (Eur J Med Chem, 2015).
Calls of active or inactive are those of the source. The calls are words filed in the database; no cut-off is given here.

Legend:
A549 = assay: Anticancer activity against human A549 cells assessed as reduction in cell growth incubated for 48 hrs by MTT assay; assay type: functional, cell-based; conditions: A549, 48 h
MCF7 [1] = assay: Anticancer activity against human MCF7 cells assessed as reduction in cell growth incubated for 48 hrs by MTT assay; assay type: functional, cell-based; conditions: MCF7, 48 h
HeLa = assay: Anticancer activity against human HeLa cells assessed as reduction in cell growth incubated for 48 hrs by MTT assay; assay type: functional, cell-based
HaCaT = assay: Cytotoxic activity against human HaCaT cells assessed as reduction in cell growth incubated for 48 hrs by MTT assay; assay type: cell-based
MCF7 [2] = assay: Anticancer activity against human MCF7 cells assessed as reduction in cell viability at IC50 level incubated for 48 hrs; assay type: functional, cell-based
Summary of the method: (§1)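 MCF-7 cells were kept in DMEM/10% FBS and used at passages 4-8. […] Detachment, shrinkage and viable cell numbers were scored under phase contrast microscopy against untreated cells.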

MCF7 [3] = assay: Induction of cell morphology changes in human MCF7 cells assessed as cell detachment at IC50 level incubated for 48 hrs by phase contrast microscopy; assay type: functional, cell-based; summary of the method: as §1
MCF7 [4] = assay: Induction of cell morphology changes in human MCF7 cells assessed as cell shrinkage at IC50 level incubated for 48 hrs by phase contrast microscopy; assay type: functional, cell-based; summary of the method: as §1
MCF7 [5] = assay: Inhibition of colony formation in human MCF7 cells assessed as reduction in clonogenic survival at IC50 level incubated for 24 hrs followed medium replacement with fresh medium and further incubation for 14 days; assay type: functional
MCF7 [6] = assay: Inhibition of cell migration of human MCF7 cells at IC50 level incubated for 24 to 72 hrs by phase contrast microscopy based wound healing assay; assay type: functional
Summary of the method: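 Confluent MCF-7 monolayers (5×10^5 cells/well, 24 h) were scratched with a pipette tip and washed with PBS pH 7.4. Medium with IC50 concentrations was then added. Cells entering the wound were photographed by phase contrast at 0, 24, 48 and 72 h, in ≥3 random fields per well.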

MCF7 [7] = assay: Increase in E-cadherin mRNA expression in human MCF7 cells at IC50 level incubated for 24 hrs by RT-PCR method; assay type: functional
Summary of the method: (§2)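 Total RNA was Trizol-extracted and 1 µg reverse-transcribed with random primers. Real-time PCR ran 95 °C 3 min, then 40 cycles of 95 °C 1 s / 60 °C 20 s. Fold change came from comparative CT, normalised to β-actin. Reactions ran in triplicate, across three experiments.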

MCF7 [8] = assay: Increase in beta-catenin mRNA expression in human MCF7 cells at IC50 level incubated for 24 hrs by RT-PCR method; assay type: functional; summary of the method: as §2
MCF7 [9] = assay: Induction of cell cycle arrest in human MCF7 cells assessed as accumulation at G1 phase at IC50 level incubated for 24 hrs by propidium iodide staining based flow cytometry (reference value: 72.3%); assay type: functional
Summary of the method: (§3)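 Floating and adherent cells were fixed in 70% ethanol at 4 °C and rehydrated. They were stained 15 min with PI/Triton X-100/RNase A. 10000 events were acquired by flow cytometry. G0/G1, S and G2/M percentages were gated in FlowJo.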

MCF7 [10] = assay: Induction of cell cycle arrest in human MCF7 cells assessed as reduction in accumulation at S phase at IC50 level incubated for 24 hrs by propidium iodide staining based flow cytometry; assay type: functional; summary of the method: as §3
MCF7 [11] = assay: Induction of cell cycle arrest in human MCF7 cells assessed as reduction in accumulation at G2/M phase at IC50 level incubated for 24 hrs by propidium iodide staining based flow cytometry; assay type: functional; summary of the method: as §3
MCF7 [12] = assay: Reduction in cyclin D1 mRNA expression in human MCF7 cells at IC50 level incubated for 24 hrs by RT-PCR method; assay type: functional, cell-based; summary of the method: as §2
MCF7 [13] = assay: Increase in cyclin B1 mRNA expression in human MCF7 cells at IC50 level incubated for 24 hrs by RT-PCR method; assay type: functional; summary of the method: as §2
MCF7 [14] = assay: Effect on CDK1 cyclin D1 mRNA expression in human MCF7 cells at IC50 level incubated for 24 hrs by RT-PCR method; assay type: functional, cell-based; summary of the method: as §2
MCF7 [15] = assay: Induction of apoptosis in human MCF7 cells assessed as chromatin condensation at IC50 level incubated for 24 hrs by Hoechst […] staining based fluorescence microscopy; assay type: functional
Summary of the method: (§4)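 They were fixed in 4% paraformaldehyde and stained with Hoechst […] (5 µg/mL, 30 min, room temperature). Nuclei in random fields were imaged by fluorescence microscopy (ex 350 / em 460 nm). Apoptotic fraction is mean ± SD of three independent experiments; DMSO control.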

MCF7 [16] = assay: Induction of apoptosis in human MCF7 cells assessed as nuclear fragmentation at IC50 level incubated for 24 hrs by Hoechst […] staining based fluorescence microscopy; assay type: functional; summary of the method: as §4
MCF7 [17] = assay: Induction of apoptosis in human MCF7 cells assessed as DNA fragmentation at IC50 level incubated for 24 hrs by ethidium bromide staining based agarose gel electrophoresis method; assay type: functional, cell-based
Summary of the method: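 Pellets were lysed in SDS/EDTA/Tris pH 8.0 buffer with RNase A (37 °C, 90 min), then proteinase K (50 °C, 1 h). DNA was precipitated with ammonium acetate/ethanol. It was run on 1.5% agarose in TBE and stained with ethidium bromide, against control cells.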

MCF7 [18] = assay: Reduction in mitochondrial membrane potential in human MCF7 cells at IC50 level incubated for 24 hrs by rhodamine 123 staining based fluorescence microscopy; assay type: functional
Summary of the method: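 Harvested cells were loaded with rhodamine 123 (5 µg/mL), washed and incubated 30 min at room temperature. They were analysed by flow cytometry and fluorescence microscopy, and fluorescence loss was quantified by spectrofluorometry vs untreated cells.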

MCF7 [19] = assay: Induction of ROS generation in human MCF7 cells at IC50 level incubated for 24 hrs by carboxy-DCFDA staining based fluorescence microscopy; assay type: functional
Summary of the method: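 Carboxy-DCFDA (10 µM) was added for 30 min at room temperature in the dark. Cells were washed and resuspended at 5×10^4 cells/mL. Fluorescence was read by spectrofluorometry at ex 488 / em 525 nm, with fluorescence microscopy images also taken.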

MCF7 [20] = assay: Induction of apoptosis in human MCF7 cells assessed as increase in Bax mRNA expression at IC50 level incubated for 24 hrs by RT-PCR method; assay type: functional, cell-based; summary of the method: as §2
MCF7 [21] = assay: Induction of apoptosis in human MCF7 cells assessed as reduction in Bcl2 mRNA expression at IC50 level incubated for 24 hrs by RT-PCR method; assay type: functional, cell-based; summary of the method: as §2
MCF7 [22] = assay: Induction of apoptosis in human MCF7 cells assessed as increase in caspase-3 mRNA expression at IC50 level incubated for 24 hrs by RT-PCR method; assay type: functional, cell-based; summary of the method: as §2
MCF7 [23] = assay: Induction of apoptosis in human MCF7 cells assessed as increase in caspase-7 mRNA expression at IC50 level incubated for 24 hrs by RT-PCR method; assay type: functional, cell-based; summary of the method: as §2

SMILES | IC50 (A549) | IC50 (MCF7 [1]) | IC50 (HeLa) | IC50 (HaCaT) | Activity (MCF7 [2]) | Activity (MCF7 [3]) | Activity (MCF7 [4]) | inhibition (INH) (MCF7 [5]) | inhibition (MCF7 [6]) | fold change (FC) (MCF7 [7]) | fold change (FC) (MCF7 [8]) | Activity (MCF7 [9]) | Activity (MCF7 [10]) | Activity (MCF7 [11]) | inhibition (MCF7 [12]) | fold change (FC) (MCF7 [13]) | Activity (MCF7 [14]) | Activity (MCF7 [17]) | inhibition (INH) (MCF7 [18]) | fold change (FC) (MCF7 [19]) | also measured
Fc1ccc(-c2nn(-c3ccccc3)cc2-c2nc3cc(F)ccc3[nH]2)cc1 | 1130 nM | 950 nM | 1570 nM | > 50000 nM | Active | Active | Active | 50% | Active | 1.6 | 1.4 | 84.7% | Active | Active | Active | 1.1 | inactive | Active | 44% | 2 | Activity (MCF7 [15]): 26%; Activity (MCF7 [16]): 26%; Activity (MCF7 [20]): Active; Activity (MCF7 [21]): Active; Activity (MCF7 [22]): Active; Activity (MCF7 [23]): Active
Brc1ccc2[nH]c(-c3cn(-c4ccccc4)nc3-c3ccccc3)nc2c1 | 1810 nM | 830 nM | 1760 nM | > 50000 nM | Active | Active | Active | 50% | Active | 2.2 | 1.4 | 85.2% | Active | Active | Active | 1.1 | inactive | Active | 62% | 2 | Activity (MCF7 [20]): Active; Activity (MCF7 [21]): Active; Activity (MCF7 [22]): Active; Activity (MCF7 [23]): Active
Clc1ccc(-c2nn(-c3ccccc3)cc2-c2nc3cc(Cl)ccc3[nH]2)cc1 | 1340 nM | 1170 nM | 1630 nM | > 50000 nM | Active | Active | Active | 50% | Active | 1.6 | 1.4 | 81.3% | Active | Active | Active | 1.1 | inactive | Active | 44% | 2 | Activity (MCF7 [15]): 32%; Activity (MCF7 [16]): 32%; Activity (MCF7 [20]): Active; Activity (MCF7 [21]): Active; Activity (MCF7 [22]): Active; Activity (MCF7 [23]): Active
